# Organism: Cavia porcellus
# Assay: Percent inhibition of SRS-A induced contraction minus percent inhibition of 25 mM KCl induced contractions at a conc of 5(uM)
# Type: functional
# Procedure, shortened: (§1)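 Ileum segments (proximal to Peyer's patch) from male Hartley guinea pigs (400–600 g) were held in modified Tyrode's at 37.5 °C under 95% O2-5% CO2, with isometric recording. Partially purified guinea pig SRS-A or 25 mM KCl was dosed for 60–80% maximal contraction, then reapplied after 15 min compound exposure with five bath changes. Value is percent inhibition versus vehicle controls (3 vs 3 tissues), SRS-A minus KCl.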
row,Compound,Inhibition [%]
1,CSc1ccc2c(c1Cl)CN(S(=O)(=O)NS(=O)(=O)N1CCc3ccc(SC)c(Cl)c3C1)CC2,25
2,O=S(=O)(NS(=O)(=O)N1CCc2c(Cl)c(Cl)c(Cl)c(Cl)c2C1)N1CCc2c(Cl)c(Cl)c(Cl)c(Cl)c2C1,14
3,O=S(=O)(NS(=O)(=O)N1CCc2c(Br)cccc2C1)N1CCc2c(Br)cccc2C1,29
4,O=S(=O)(NS(=O)(=O)N1CCc2c(Br)ccc(Br)c2C1)N1CCc2c(Br)ccc(Br)c2C1,50
5,COc1ccc(OC)c2c1CCN(S(=O)(=O)NS(=O)(=O)N1CCc3c(OC)ccc(OC)c3C1)C2,12
6,O=S(=O)(NS(=O)(=O)N1CCc2cc(Cl)ccc2C1)N1CCc2cc(Cl)ccc2C1,1
7,O=S(=O)(NS(=O)(=O)N1CCc2ccc(C(F)(F)F)c(C(F)(F)F)c2C1)N1CCc2ccc(C(F)(F)F)c(C(F)(F)F)c2C1,27
8,O=S(=O)(NC1CC1c1ccc(Cl)c(Cl)c1)NS(=O)(=O)NC1CC1c1ccc(Cl)c(Cl)c1 (centres undefined),42
9,CC1c2c(ccc(Cl)c2Cl)CCN1S(=O)(=O)NS(=O)(=O)N1CCc2ccc(Cl)c(Cl)c2C1C (centres undefined),48
10,O=S(=O)(NS(=O)(=O)N1CCc2ccc([S+]([O-])C(Cl)(Cl)Cl)cc2C1)N1CCc2ccc([S+]([O-])C(Cl)(Cl)Cl)cc2C1 (centres undefined),28
11,O=S(=O)(NC1CC1c1ccccc1)NS(=O)(=O)NC1CC1c1ccccc1 (centres undefined),17
12,O=S(=O)(NS(=O)(=O)N1CCc2ccc(Br)cc2C1)N1CCc2ccc(Br)cc2C1,26
13,O=S(=O)(NS(=O)(=O)N1CCc2ccc(Cl)c(Cl)c2C1c1ccccc1)N1CCc2ccc(Cl)c(Cl)c2C1c1ccccc1 (centres undefined),20
14,O=S(=O)(NS(=O)(=O)N1CCc2ccc(Cl)c(Cl)c2C1Cc1ccccc1)N1CCc2ccc(Cl)c(Cl)c2C1Cc1ccccc1 (centres undefined),8
15,CCCCCCC1c2c(ccc(Cl)c2Cl)CCN1S(=O)(=O)NS(=O)(=O)N1CCc2ccc(Cl)c(Cl)c2C1CCCCCC (centres undefined),-5
16,O=S(=O)(NS(=O)(=O)N1CCc2c(cccc2-c2ccccc2)C1)N1CCc2c(cccc2-c2ccccc2)C1,13
17,O=S(=O)(NS(=O)(=O)N1CCc2ccc(Cl)c(Cl)c2C1C1CCCC1)N1CCc2ccc(Cl)c(Cl)c2C1C1CCCC1 (centres undefined),4
18,O=S(=O)(NS(=O)(=O)N1CCc2ccc(Cl)c(SC(F)(F)C(F)F)c2C1)N1CCc2ccc(Cl)c(SC(F)(F)C(F)F)c2C1,22
19,Cc1ccc2c(c1Cl)CN(S(=O)(=O)NS(=O)(=O)N1CCc3ccc(C)c(Cl)c3C1)CC2,34
20,O=S(=O)(NS(=O)(=O)N1CCc2cc(Cl)c(Cl)cc2C1)N1CCc2cc(Cl)c(Cl)cc2C1,40
21,O=S(=O)(NS(=O)(=O)N1CCc2ccc(Cl)c(Cl)c2C1)N1CCc2ccc(Cl)c(Cl)c2C1,42
22,O=S(=O)(NS(=O)(=O)N1CCc2cc(Cl)ccc21)N1CCc2cc(Cl)ccc21,13
23,O=S(=O)(NS(=O)(=O)N1CCc2ccc(Cl)c(Cl)c2C1C1CC1)N1CCc2ccc(Cl)c(Cl)c2C1C1CC1 (centres undefined),47
24,CC1Cc2ccc(Cl)c(Cl)c2CN1S(=O)(=O)NS(=O)(=O)N1Cc2c(ccc(Cl)c2Cl)CC1C (centres undefined),18
25,COc1ccc2c(c1Cl)CN(S(=O)(=O)NS(=O)(=O)N1CCc3ccc(OC)c(Cl)c3C1)CC2,20
26,O=S(=O)(NS(=O)(=O)N1CCc2ccc(Cl)cc2C1)N1CCc2ccc(Cl)cc2C1,18

# Organism: Cavia porcellus
# Assay: Percent inhibition of SRS-A induced contraction minus percent inhibition of 25 mM KCl induced contractions at a conc of 5(uM); Percent enhancement of tissue contraction compared to control
# Type: functional
# Procedure, shortened: as §1
row,Compound,Inhibition [%]
1,COc1ccc2c(c1OC)CN(S(=O)(=O)NS(=O)(=O)N1CCc3ccc(OC)c(OC)c3C1)CC2,5
2,COc1ccc2c(c1)CN(S(=O)(=O)NS(=O)(=O)N1CCc3ccc(OC)cc3C1)CC2,6

# Organism: Cavia porcellus
# Assay: Percent inhibition of SRS-A induced contraction minus percent inhibition of 25 mM KCl induced contractions at a conc of 50(uM); Not statistically significant
# Type: functional
# Procedure, shortened: as §1
row,Compound,Inhibition [%]
1,O=S(=O)(NS(=O)(=O)N1CCc2ccccc2C1)N1CCc2ccccc2C1,10

# Organism: Cavia porcellus
# Assay: Percent inhibition of SRS-A induced contraction minus percent inhibition of 25 mM KCl induced contractions at a conc of 5(uM); Not statistically significant
# Type: functional
# Procedure, shortened: as §1
row,Compound,Inhibition [%]
1,O=S(=O)(NS(=O)(=O)N1CCc2c(Cl)cccc2C1)N1CCc2c(Cl)cccc2C1,8
2,O=S(=O)(NS(=O)(=O)N1CCc2cc(Cl)c(Cl)c(Cl)c2C1)N1CCc2cc(Cl)c(Cl)c(Cl)c2C1,11
3,CC(=O)c1ccc2c(c1)CN(S(=O)(=O)NS(=O)(=O)N1CCc3ccc(C(C)=O)cc3C1)CC2,4
4,O=S(=O)(NS(=O)(=O)N1CCc2cccc(Cl)c2C1)N1CCc2cccc(Cl)c2C1,16
5,O=S(=O)(NS(=O)(=O)N1CCc2c(Br)cc(Br)c(Br)c2C1)N1CCc2c(Br)cc(Br)c(Br)c2C1,7

# Organism: Cavia porcellus
# Assay: Percent inhibition of SRS-A induced contraction minus percent inhibition of 25 mM KCl induced contractions at a conc of 50(uM)
# Type: functional
# Procedure, shortened: as §1
row,Compound,Inhibition [%]
1,O=S(=O)(NS(=O)(=O)N1CCc2cc(Cl)ccc2C1)N1CCc2cc(Cl)ccc2C1,1
2,O=S(=O)(NS(=O)(=O)N1CCc2ccccc2CC1)N1CCc2ccccc2CC1,14
3,O=S(=O)(NC1Cc2ccccc2C1)NS(=O)(=O)NC1Cc2ccccc2C1,11
4,O=S(=O)(NC1CCCC[C@@H]1c1ccccc1)NS(=O)(=O)NC1CCCC[C@H]1c1ccccc1 (some centres undefined),41
5,O=S(=O)(NS(=O)(=O)N1CCc2ccccc21)N1CCc2ccccc21,-13

# — ChEMBL document CHEMBL1121957, “Imidodisulfamides. 2. Substituted 1,2,3,4-tetrahydroisoquinolinylsulfonic imides as antagonists of slow-reacting substance of anaphylaxis” (1982)
